Measured values published in the M2OR odorant receptor database.

What follows are compounds tested against T1, OR5K1 (Homo sapiens) (UniProt Q8NHB7). Settings: stereoisomer not certain.
T1 sequence (whole entry): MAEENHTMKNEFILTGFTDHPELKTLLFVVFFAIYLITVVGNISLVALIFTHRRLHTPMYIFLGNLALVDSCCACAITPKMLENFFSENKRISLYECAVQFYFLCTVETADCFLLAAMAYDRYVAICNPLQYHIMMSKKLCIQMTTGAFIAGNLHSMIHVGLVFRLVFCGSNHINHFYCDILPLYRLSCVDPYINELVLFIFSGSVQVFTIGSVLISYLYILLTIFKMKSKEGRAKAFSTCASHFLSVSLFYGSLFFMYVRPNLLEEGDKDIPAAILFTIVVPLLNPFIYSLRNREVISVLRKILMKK
Procedure, shortened: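 Whether a receptor–molecule pair is responsive (active) rests on the original authors' judgment that its measured signal was statistically different from baseline. Pairs without that judgment are non-responsive (inactive). Sources used varied assay methods, commonly transient luciferase assays in mammalian cell lines.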
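Further: active if original authors judged signal statistically different from baseline.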

Odorant receptor agonist call, inactive:
CSCCC=O, CCOC(=O)CCSC, CCOC(=O)C=Cc1ccccc1, Cc1ccc(O)cc1, CC(C)(S)CCOC=O, CC(=O)OCC=Cc1ccccc1, CC(=O)C1=NCCS1, CCCCCCC1CCC(=O)O1 (centres undefined), CCCCCCC=CC=O, CCCCCc1ccccn1, CCC=CCCC=CC=O, CCCCCC(=O)OCC, CCO, CCCCCC=CCCC=O, Cc1occc(=O)c1O, C=CC(O)CCCCC (centres undefined), CC(C)=CC1CC(C)CCO1 (centres undefined), C=CC(=O)CCCCC, CCOC(=O)C1CCCCC1, CC=CC(=O)C(C)CC (centres undefined), Cc1occc1S, CCC(S)C(C)=O (centres undefined), CCCCCC=CC=CC=O, CC1=CCC2CC1C2(C)C (centres undefined), CCCCCCCC(=O)[O-].[H+], CCCCCC1CCC(=O)O1 (centres undefined), C=C(C)C1CC=C(C)CC1 (centres undefined), CCOC(=O)C(C)C, CCCCCCCC(C)=O, CCOC(=O)C(C)CC (centres undefined), CC(C)c1ccc(C=O)cc1, CC(=O)C=CC1=C(C)CCCC1(C)C, CCOC(=O)CCC(C)C, CCCSSSC, CC(C)CCO, CCC(C)CO (centres undefined), CCc1ccc(O)cc1, CCCCCCOC(C)=O, CCCC(O)CC(=O)OCC (centres undefined)
